Laboratory results published in ChEMBL document CHEMBL1124003, “A pyrimidine-based "flexible" bisubstrate analogue inhibitor of human thymidylate synthase” (J Med Chem, 1988).
pIC50, pKi: −log10 of the molar value.

Key:
[1] = biological target: T1, Thymidylate synthase (Homo sapiens, UniProt P04818); experiment: Competitive inhibition of the human thymidylate synthase at 600 uM as Ki(slope) of 5,10-CH2-H4PteGlu; conditions: in the assay text read “28 uM dUMP” for “600 uM”
In short: (§1)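 TS purified ~1350-fold (specific activity 17.4 units/mg) from human acute myeloblastic leukemia cell pellet; tritium-release assay with [5-3H]dUMP, started by enzyme addition, 45 or 60 min incubation. Ki from varying dUMP, 5,10-CH2-H4PteGlu or 5,10-CH2-H4PteGlu5 at several fixed inhibitor levels; fixed cosubstrate 28 µM dUMP or 600 µM CH2-H4PteGlu (40 µM pentaglutamate); duplicate/triplicate, repeated.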
Target sequence in this assay (P04818 whole entry): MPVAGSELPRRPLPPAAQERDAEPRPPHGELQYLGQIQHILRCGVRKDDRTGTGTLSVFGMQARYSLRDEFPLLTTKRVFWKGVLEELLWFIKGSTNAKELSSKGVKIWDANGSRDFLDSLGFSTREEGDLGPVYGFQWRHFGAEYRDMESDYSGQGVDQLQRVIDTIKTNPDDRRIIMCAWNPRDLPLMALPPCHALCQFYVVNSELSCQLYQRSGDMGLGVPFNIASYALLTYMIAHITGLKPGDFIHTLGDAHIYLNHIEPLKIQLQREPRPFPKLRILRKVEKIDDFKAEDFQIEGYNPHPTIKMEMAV

[2] = biological target: T1, Thymidylate synthase; experiment: Inhibition of human thymidylate synthase at 40 uM concentration of 5,10-CH2-H4PteGlu5; in short: as §1
Target sequence in this assay (P04818 whole entry): as above

[3] = biological target: T1, Thymidylate synthase; experiment: Mixed inhibition of the human thymidylate synthase at 28 uM of 5,10-CH2-H4PteGlu5; in short: as §1
Target sequence in this assay (P04818 2-313 limits assumed): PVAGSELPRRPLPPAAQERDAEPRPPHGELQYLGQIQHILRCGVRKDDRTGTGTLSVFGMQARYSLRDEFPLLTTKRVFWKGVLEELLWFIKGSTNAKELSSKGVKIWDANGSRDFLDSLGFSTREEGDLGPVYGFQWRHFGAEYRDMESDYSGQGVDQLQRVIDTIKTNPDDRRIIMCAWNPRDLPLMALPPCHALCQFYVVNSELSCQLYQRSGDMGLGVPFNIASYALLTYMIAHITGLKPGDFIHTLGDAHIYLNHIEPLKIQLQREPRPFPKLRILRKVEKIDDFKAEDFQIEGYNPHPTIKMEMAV

[4] = biological target: T1, Thymidylate synthase; experiment: Inhibition of human thymidylate synthase at 600 uM concentration of 5,10-CH2-H4PteGlu; in short: as §1
Target sequence in this assay (P04818 whole entry): as the sequence (P04818 whole entry) above

[5] = biological target: T1, Thymidylate synthase; experiment: Competitive inhibition of the human thymidylate synthase at 600 uM of 5,10-CH2-H4PteGlu
Target sequence in this assay (P04818 whole entry): as above

[6] = biological target: T1, Thymidylate synthase; experiment: Competitive inhibition of the human thymidylate synthase at 28 uM as Ki(slope) of 5,10-CH2-H4PteGlu; in short: as §1
Target sequence in this assay (P04818 whole entry): as above

Row | pKi [1] | pIC50 [2] | Kii [3] [µM] | Kis [3] [µM] | pIC50 [4] | pKi [5] | pKi [6] | Compound
1 | 7.07 | 6.70 | 0.11 | 0.33 | 6.41 | 7.57 |  | Nc1nc(O)c2c(n1)CCC(CNc1ccc(C(=O)NC(CCC(=O)O)C(=O)O)cc1)N2Cc1cn([C@H]2C[C@H](O)[C@@H](COP(=O)(O)O)O2)c(=O)[nH]c1=O (stereo partly drawn)
2 |  | 6.46 | 0.2 | 1.19 | 6.00 |  | 6.64 | Cc1nc(N)nc(O)c1N(CCN(C)c1ccc(C(=O)NC(CCC(=O)O)C(=O)O)cc1)Cc1cn([C@H]2C[C@H](O)[C@@H](COP(=O)(O)O)O2)c(=O)[nH]c1=O (stereo partly drawn)
3 |  | 5.93 |  |  | 5.14 |  |  | Cc1nc(N)nc(O)c1N(CCNc1ccc(C(=O)NC(CCC(=O)O)C(=O)O)cc1)Cc1cn([C@H]2C[C@H](O)[C@@H](COP(=O)(O)O)O2)c(=O)[nH]c1=O (stereo partly drawn)
